Test results taken from ChEMBL document CHEMBL1138799, “4-benzyl- and 4-benzoyl-3-dimethylaminopyridin-2(1H)-ones, a new family of potent anti-HIV agents: optimization and in vitro evaluation against clinically important HIV mutant strains” (J Med Chem, 2004).

Legend:
[1] = tested on: Human immunodeficiency virus 1; assay: Inhibitory activity against HIV-1 mutant strain 181C; type: functional, organism-based
How it was run: (§1)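 Mutant HIV-1 made by recombining mutant PR-RT sequence into a PR-RT-deleted HXB2 proviral clone. Serial compound concentrations plated, then virus (200 CCID50/well) and MT4 cells (30 000 cells/well; RPMI 1640, 10% FCS) added; 5 days at 37 °C, 5% CO2; viability read by MTT. EC50 = concentration giving 50% infection versus drug-free control; mock-infected cultures run in parallel for toxicity.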

[2] = tested on: Human immunodeficiency virus 1; assay: Inhibitory activity against HIV-1 mutant strain 103N; type: functional, organism-based; how it was run: as §1
[3] = tested on: Human immunodeficiency virus 1; assay: Selectivity index of cytotoxic activity (CC50) to inhibitory activity (IC50) relative to LAI cell line; type: functional
How it was run: (§2)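 MT4 human T-lymphoblastoid cells were grown in RPMI 1640 with 10% fetal calf serum and antibiotics at 37 °C and 5% CO2. A compound concentration series was combined with HIV-1 LAI at 200 CCID50/well and 30 000 cells/well. Mock-infected cultures with the same concentrations were run in parallel to measure cytotoxicity. After 5 days, cell viability was read by MTT colorimetry. EC50 is the concentration giving 50% infection versus the drug-free control.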

[4] = tested on: Human immunodeficiency virus 1; assay: Inhibitory activity against wild type HIV-1 LAI cell line; type: functional, organism-based; conditions: Human immunodeficiency virus 1, LAI; how it was run: as §2
[5] = tested on: Human immunodeficiency virus 1; assay: Inhibitory activity against HIV-1 mutant strain 188L; type: functional, organism-based; how it was run: as §1
[6] = tested on: Human immunodeficiency virus 1; assay: Inhibitory activity against HIV-1 mutant strain 138K; type: functional, organism-based; how it was run: as §1
[7] = tested on: Human immunodeficiency virus 1; assay: Inhibitory activity against HIV-1 mutant strain 101E; type: functional, organism-based; how it was run: as §1
[8] = tested on: Human immunodeficiency virus 1; assay: Inhibitory activity against HIV-1 mutant strain 100I; type: functional, organism-based; how it was run: as §1
[9] = tested on: Human immunodeficiency virus 1; assay: Inhibitory activity against HIV-1 double mutants strain 227L and 106A; type: functional, organism-based; how it was run: as §1
[10] = tested on: Human immunodeficiency virus 1; assay: Inhibitory activity against HIV-1 mutant strain 190S; type: functional, organism-based; how it was run: as §1
[11] = tested on: Human immunodeficiency virus 1; assay: Inhibitory activity against HIV-1 mutant strain 227C; type: functional, organism-based; how it was run: as §1
[12] = tested on: Human immunodeficiency virus 1; assay: Inhibitory activity against HIV-1 double mutants strain 103N and 181C; type: functional, organism-based; how it was run: as §1
[13] = tested on: Human immunodeficiency virus 1; assay: Inhibitory activity against HIV-1 mutant strain 179E; type: functional, organism-based; how it was run: as §1
[14] = tested on: Human immunodeficiency virus 1; assay: Inhibitory activity against HIV-1 mutant strain 190A; type: functional, organism-based; how it was run: as §1
[15] = tested on: Human immunodeficiency virus 1; assay: Inhibitory activity against HIV-1 double mutants strain 101E and 103N; type: functional, organism-based; how it was run: as §1
[16] = tested on: Human immunodeficiency virus 1; assay: Inhibitory activity against HIV-1 double mutants strain 100I and 103N; type: functional, organism-based; how it was run: as §1
[17] = tested on: Human immunodeficiency virus 1; assay: Inhibitory activity against HIV-1 mutant strain 106A; type: functional, organism-based; how it was run: as §1

Structure (SMILES) | IC50 [1] [µM] | IC50 [2] [µM] | Selectivity index [3] | IC50 [4] [µM] | IC50 [5] [µM] | IC50 [6] [µM] | IC50 [7] [µM] | IC50 [8] [µM] | IC50 [9] [µM] | IC50 [10] [µM] | IC50 [11] [µM] | IC50 [12] [µM] | IC50 [13] [µM] | IC50 [14] [µM] | IC50 [15] [µM] | IC50 [16] [µM] | IC50 [17] [µM]
CCc1c(C)nc(O)c(N(C)C)c1C(=O)c1cccc(CCC#N)c1 | 0.25 | 0.01 | 31600 | 0.003 | 1.99 |  |  |  |  |  |  |  |  |  |  |  | 
CCc1c(C)nc(O)c(N(C)C)c1C(=O)c1cccc(/C(C)=C(\C)C#N)c1 | 0.12 | 0.02 | 1580 | 0.006 | 1.58 |  |  |  |  |  |  |  |  |  |  |  | 
CCc1c(C)nc(O)c(N(C)C)c1C(=O)c1cccc(CC#N)c1 | 0.12 | 0.006 | 31600 | 0.001 | 1 |  |  |  |  |  |  |  |  |  |  |  | 
CCc1c(C)nc(O)c(N(C)C)c1C(=O)c1cc(Cl)cc(Cl)c1 | 0.03 | 0.01 | 5010 | 0.002 | 0.31 | 0.01 | 0.01 | 0.008 | 0.06 | 0.003 | 0.63 | 0.15 | 0.01 | 0.01 | 0.04 | 0.5 | 
CCc1c(C)nc(O)c(N(C)C)c1C(=O)c1cccc(C=O)c1 | 1.25 | 0.12 | 2510 | 0.008 | 10 |  |  |  |  |  |  |  |  |  |  |  | 
CCc1c(C)nc(O)c(N(C)C)c1C(=O)c1cccc([N+](=O)[O-])c1 | 0.2 | 0.02 | 39600 | 0.002 | 3.16 |  |  |  |  |  |  |  |  |  |  |  | 
CCc1c(C)nc(O)c(N(C)C)c1Cc1ccccc1 | 0.5 | 0.2 | 25100 | 0.004 | 7.94 |  |  |  |  |  |  |  |  |  |  |  | 
C=Cc1cccc(C(=O)c2c(CC)c(C)nc(O)c2N(C)C)c1 | 0.63 | 0.03 | 12600 | 0.002 | 0.79 |  |  |  |  |  |  |  |  |  |  |  | 
CCc1c(C)nc(O)c(N(C)C)c1C(=O)c1ccc(OC)c(C)c1 | 100 | 1.58 | 200 | 0.07 | 100 |  |  |  |  |  |  |  |  |  |  |  | 
O=C1Nc2ccc(Cl)cc2[C@@](C#CC2CC2)(C(F)(F)F)O1 [EFAVIRENZ] | 0.002 | 0.04 |  |  | 0.15 | 0.002 | 0.006 | 0.04 | 0.02 | 0.25 | 0.15 | 0.04 | 0.005 | 0.01 | 0.15 | 10 | 0.04
CCc1c(C)nc(O)c(N(C)C)c1Cc1cc(F)cc(F)c1 | 0.1 | 0.03 | 7940 | 0.01 | 0.5 |  |  |  |  |  |  |  |  |  |  |  | 
CCc1c(C)nc(O)c(N(C)C)c1Cc1ccccc1Cl | 0.2 | 0.39 | 15900 | 0.006 | 0.79 |  |  |  |  |  |  |  |  |  |  |  | 
CCc1c(C)nc(O)c(N(C)C)c1Cc1cccc(OC)c1 | 0.32 | 0.1 | 12600 | 0.004 | 0.31 |  |  |  |  |  |  |  |  |  |  |  | 
CCc1c(C)nc(O)c(N(C)C)c1Cc1cccc(C)c1 | 0.06 | 0.02 | 39900 | 0.002 | 1 |  |  |  |  |  |  |  |  |  |  |  | 
CCc1c(C)nc(O)c(N(C)C)c1C(=O)c1cccc(CO)c1 | 3.87 | 0.36 | 2940 | 0.05 | 18.6 |  |  |  |  |  |  |  |  |  |  |  | 
CCc1c(C)nc(O)c(N(C)C)c1C(=O)c1cccc(N)c1 | 10 | 0.5 | 2510 | 0.01 | 10 |  |  |  |  |  |  |  |  |  |  |  | 
CCc1c(C)nc(O)c(N(C)C)c1Cc1cc(Cl)cc(Cl)c1 | 0.16 | 0.02 | 3980 | 0.008 | 0.63 |  |  | 0.05 | 0.5 |  | 0.7 | 0.5 |  |  | 0.2 | 0.31 | 
CCc1c(C)nc(O)c(N(C)C)c1Cc1cn(C)c2ccccc12 | 0.31 | 0.39 | 2510 | 0.03 | 0.25 |  |  |  |  |  |  |  |  |  |  |  | 
